Reference: ChEMBL document CHEMBL4346654 (Eur J Med Chem, 2019)
Converted amounts (≈) assume the structure as drawn.

What was measured:
[1] = Ratio of test compound MRT to telithromycin MRT in Sprague-Dawley rat at 20 mg/kg, po after 0.25 to 24 hrs by LC-MS/MS analysis; format: ADME, organism-based; conditions: in vivo
Staphylococcus aureus [2] = assay: Antibacterial activity against MLS-resistant Staphylococcus aureus PU 20 expressing constitutive ermC gene assessed as reduction in microbial growth by CLSI based two-fold broth dilution method; format: functional
Streptococcus pneumoniae [3] = assay: Selectivity ratio of MBC to MIC for penicillin-susceptible Streptococcus pneumoniae PU 09 expressing mef gene; format: functional
In short: (§1)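 Isolates were identified by 16S rDNA sequencing. MIC was determined by CLSI-recommended two-fold broth dilution. For MBC, samples from 1–8 fold MIC were transferred to culture medium and subcultured for 24 h without antibiotic.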

Streptococcus pneumoniae [4] = assay: Selectivity ratio of MBC to MIC for Streptococcus pneumoniae 07P390 expressing constitutive ermB gene; format: functional; in short: as §1
Rattus norvegicus = assay: Ratio of test compound half life to telithromycin half life in Sprague-Dawley rat at 20 mg/kg, po after 0.25 to 24 hrs by LC-MS/MS analysis; format: ADME, organism-based; conditions: in vivo
[5] = AUC (0 to t) in Sprague-Dawley rat at 20 mg/kg, po after 0.25 to 24 hrs by LC-MS/MS analysis; format: ADME, organism-based; design: time upper 24 hr, dose 20 mg/kg, time lower 0.25 hr, route oral; conditions: in vivo
In short: (§2)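 Male SD rats were given a single 20 mg/Kg oral dose. Blood was sampled at 0.25, 0.5, 1, 2, 4, 6, 8 and 24 h and centrifuged at 2500 g for 5 min at 4 °C. Drug levels were quantified by LC-MS/MS. t1/2, Cmax, Tmax, CL, MRT and AUC were calculated from the concentration–time data.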

[6] = Half life in Sprague-Dawley rat at 20 mg/kg, po after 0.25 to 24 hrs by LC-MS/MS analysis; format: ADME, organism-based; conditions: in vivo; in short: as §2
Staphylococcus aureus [7] = assay: Bactericidal activity against MLS/methicillin-resistant Staphylococcus aureus PU 32 expressing inducible ermA gene pretreated followed by subculture in absence of compound measured after 24 hrs; format: functional
In short: (§3)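 MBC assay. Following MIC determination by CLSI standard two-fold broth dilution, samples at 1–8 fold MIC were transferred to fresh culture medium. They were subcultured for 24 h without antibiotic. Isolates were identified by 16S rDNA sequencing. S. aureus ATCC 29213 was used as a control strain.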

[8] = Tmax in Sprague-Dawley rat at 20 mg/kg, po after 0.25 to 24 hrs by LC-MS/MS analysis; format: ADME, organism-based; conditions: in vivo; in short: as §2
Streptococcus pyogenes [9] = assay: Bactericidal activity against Streptococcus pyogenes 12-207 expressing mef gene pretreated followed by subculture in absence of compound measured after 24 hrs; format: functional; in short: as §1
Streptococcus pyogenes [10] = assay: Bactericidal activity against MLS-resistant Streptococcus pyogenes 12-206 expressing constitutive ermA gene pretreated followed by subculture in absence of compound measured after 24 hrs; format: functional; in short: as §3
Cytochrome P450 3A4 [11] = target: T1, Cytochrome P450 3A4 (Homo sapiens, UniProt P08684); assay: Inhibition of CYP3A4 in human liver microsomes assessed as reduction in metabolite formation using midazolam as substrate incubated for 10 mins in presence of NADPH by HPLC based mass spectrometric method; format: ADME
T1 sequence (P08684 whole entry): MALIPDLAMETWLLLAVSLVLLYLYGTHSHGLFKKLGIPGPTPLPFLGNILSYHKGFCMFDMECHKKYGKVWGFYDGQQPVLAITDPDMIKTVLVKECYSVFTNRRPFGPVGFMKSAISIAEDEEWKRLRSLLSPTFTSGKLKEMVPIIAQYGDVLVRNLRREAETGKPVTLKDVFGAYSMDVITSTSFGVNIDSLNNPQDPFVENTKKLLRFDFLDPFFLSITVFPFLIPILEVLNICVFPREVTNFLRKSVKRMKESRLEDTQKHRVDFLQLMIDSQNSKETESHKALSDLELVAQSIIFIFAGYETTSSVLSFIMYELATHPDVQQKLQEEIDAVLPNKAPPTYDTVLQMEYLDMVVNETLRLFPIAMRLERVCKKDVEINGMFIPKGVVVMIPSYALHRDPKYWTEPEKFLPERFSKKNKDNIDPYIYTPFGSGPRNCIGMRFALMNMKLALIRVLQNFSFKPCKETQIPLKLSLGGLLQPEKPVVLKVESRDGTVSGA
In short: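 Human liver microsome CYP3A4 with midazolam substrate in 0.1 M potassium phosphate buffer was prewarmed at 37 °C for 5 min. Compound and 25 mM NADPH solution (stock) were added, then incubated at 37 °C for 10 min. Ketoconazole served as the positive inhibitor. Metabolite was measured by UPLC–triple quadrupole MS as the metabolite/internal standard peak area ratio, and IC50 was derived by curve fitting.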

Staphylococcus aureus [12] = assay: Bactericidal activity against MLS-resistant Staphylococcus aureus PU 20 expressing constitutive ermC gene pretreated followed by subculture in absence of compound measured after 24 hrs; format: functional; in short: as §3
Moraxella catarrhalis [13] = assay: Antibacterial activity against erythromycin-susceptible Moraxella catarrhalis 13L332 assessed as reduction in microbial growth by CLSI based two-fold broth dilution method; format: functional
Streptococcus pyogenes [14] = assay: Bactericidal activity against MLS-resistant Streptococcus pyogenes 01-968 expressing inducible ermB gene pretreated followed by subculture in absence of compound measured after 24 hrs; format: functional; in short: as §3
Streptococcus pyogenes [15] = assay: Antibacterial activity against Streptococcus pyogenes 12-207 expressing mef gene assessed as reduction in microbial growth by CLSI based two-fold broth dilution method; format: functional
Streptococcus pyogenes [16] = assay: Antibacterial activity against MLS-resistant Streptococcus pyogenes 12-206 expressing constitutive ermA gene assessed as reduction in microbial growth by CLSI based two-fold broth dilution method; format: functional
Streptococcus pneumoniae [17] = assay: Antibacterial activity against Streptococcus pneumoniae 07P390 expressing constitutive ermB gene assessed as reduction in microbial growth by CLSI based two-fold broth dilution method; format: functional
Streptococcus pyogenes [18] = assay: Antibacterial activity against MLS-resistant Streptococcus pyogenes 01-968 expressing inducible ermB gene assessed as reduction in microbial growth by CLSI based two-fold broth dilution method; format: functional
Haemophilus influenzae [19] = assay: Selectivity ratio of MBC to MIC for azithromycin-susceptible Haemophilus influenzae ATCC 49247; format: functional; in short: as §1
Streptococcus pyogenes [20] = assay: Selectivity ratio of MBC to MIC for MLS-resistant Streptococcus pyogenes 12-206 expressing constitutive ermA gene; format: functional
In short: (§4)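 MBC/MIC ratio. MIC was measured by CLSI standard two-fold broth dilution. MBC was measured by transferring samples at 1–8 fold MIC to culture medium and subculturing for 24 h without antibiotic. Isolates were identified by 16S rDNA sequencing.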

Moraxella catarrhalis [21] = assay: Bactericidal activity against erythromycin-susceptible Moraxella catarrhalis 13L332 pretreated followed by subculture in absence of compound measured after 24 hrs; format: functional; in short: as §1
Streptococcus pneumoniae [22] = assay: Antibacterial activity against erythromycin-susceptible Streptococcus pneumoniae ATCC49619 assessed as reduction in microbial growth by CLSI based two-fold broth dilution method; format: functional
Streptococcus pneumoniae [23] = assay: Bactericidal activity against erythromycin-susceptible Streptococcus pneumoniae ATCC49619 pretreated followed by subculture in absence of compound measured after 24 hrs; format: functional; in short: as §1
Streptococcus pneumoniae [24] = assay: Bactericidal activity against penicillin-susceptible Streptococcus pneumoniae PU 09 expressing mef gene pretreated followed by subculture in absence of compound measured after 24 hrs; format: functional; in short: as §1
Staphylococcus aureus [25] = assay: Selectivity ratio of MBC to MIC for MLS/methicillin-resistant Staphylococcus aureus PU 32 expressing inducible ermA gene; format: functional; in short: as §4
Haemophilus influenzae [26] = assay: Bactericidal activity against azithromycin-susceptible Haemophilus influenzae ATCC 49247 pretreated followed by subculture in absence of compound measured after 24 hrs; format: functional; in short: as §1
Streptococcus pyogenes [27] = assay: Selectivity ratio of MBC to MIC for Streptococcus pyogenes 12-207 expressing mef gene; format: functional; in short: as §1
Staphylococcus aureus [28] = assay: Antibacterial activity against MLS-resistant Staphylococcus aureus PU 32 expressing inducible ermA gene assessed as reduction in microbial growth by CLSI based two-fold broth dilution method; format: functional
Moraxella catarrhalis [29] = assay: Selectivity ratio of MBC to MIC for erythromycin-susceptible Moraxella catarrhalis 13L332; format: functional; in short: as §1
[30] = Cmax in Sprague-Dawley rat at 20 mg/kg, po after 0.25 to 24 hrs by LC-MS/MS analysis; format: ADME, organism-based; design: dose 20 mg/kg, route oral; conditions: in vivo; in short: as §2
Haemophilus influenzae [31] = assay: Antibacterial activity against azithromycin-susceptible Haemophilus influenzae ATCC 49247 assessed as reduction in microbial growth by CLSI based two-fold broth dilution method; format: functional
[32] = MRT in Sprague-Dawley rat at 20 mg/kg, po after 0.25 to 24 hrs by LC-MS/MS analysis; format: ADME, organism-based; conditions: in vivo; in short: as §2
Streptococcus pyogenes [33] = assay: Selectivity ratio of MBC to MIC for MLS-resistant Streptococcus pyogenes 01-968 expressing inducible ermB gene; format: functional; in short: as §4
Streptococcus pneumoniae [34] = assay: Bactericidal activity against Streptococcus pneumoniae 07P390 expressing constitutive ermB gene pretreated followed by subculture in absence of compound measured after 24 hrs; format: functional; in short: as §1
[35] = AUCinfinity in Sprague-Dawley rat at 20 mg/kg, po after 0.25 to 24 hrs by LC-MS/MS analysis; format: ADME, organism-based; design: dose 20 mg/kg, time infinity, route oral; conditions: Sprague-Dawley, in vivo; in short: as §2
Streptococcus pneumoniae [36] = assay: Antibacterial activity against penicillin-susceptible Streptococcus pneumoniae PU 09 expressing mef gene assessed as reduction in microbial growth by CLSI based two-fold broth dilution method; format: functional
[37] = Systemic plasma clearance in Sprague-Dawley rat at 20 mg/kg, po after 0.25 to 24 hrs by LC-MS/MS analysis; format: ADME, organism-based; in short: as §2
Cytochrome P450 3A4 [38] = target: T1, Cytochrome P450 3A4; assay: Inhibition of CYP3A4 (unknown origin); format: ADME

`CC[C@H]1OC(=O)[C@@](C)(F)C(=O)[C@H](C)[C@@H](O[C@@H]2O[C@H](C)C[C@H](N(C)C)[C@H]2O)[C@](C)(OC)C[C@@H](C)/C(=N\OCC#Cc2ccc3c(c2)c(=O)c(C(N)=O)cn3CC)[C@H](C)[C@H]2OC(=O)O[C@@]21C` showed a Ratio [1] of 2.3 to 2.6, an MIC (Staphylococcus aureus [2]) of 128 µg/mL and a Selectivity ratio (Streptococcus pneumoniae [3]) of 2. The Selectivity ratio (Streptococcus pneumoniae [4]) was over 8, the Ratio (Rattus norvegicus) was 2.5 to 3.6 and the AUC(0-t) [5] was 228 ng·h/mL. The half-life [6] was 192 min, the MBC (Staphylococcus aureus [7]) was 8 µg/mL (≈ 8.9 µM) and the Tmax [8] was 7 h. The MBC (Streptococcus pyogenes [9]) was 0.5 µg/mL (≈ 0.556 µM), the MBC (Streptococcus pyogenes [10]) was over 1 µg/mL and the IC50 (Cytochrome P450 3A4 [11]) was 7.32 µM. The MBC (Staphylococcus aureus [12]) was over 256 µg/mL, the MIC (Moraxella catarrhalis [13]) was 4 µg/mL and the MBC (Streptococcus pyogenes [14]) was over 0.016 µg/mL. For the same compound, the MIC (Streptococcus pyogenes [15]) was 0.125 µg/mL, the MIC (Streptococcus pyogenes [16]) was 0.125 µg/mL and the MIC (Streptococcus pneumoniae [17]) was 0.125 µg/mL. It also gave an MIC (Streptococcus pyogenes [18]) of at most 2 ng/mL, a Selectivity ratio (Haemophilus influenzae [19]) of 2 and a Selectivity ratio (Streptococcus pyogenes [20]) of over 8. For the same compound, the MBC (Moraxella catarrhalis [21]) was 32 µg/mL (≈ 35.6 µM), the MIC (Streptococcus pneumoniae [22]) was at most 8 ng/mL and the MBC (Streptococcus pneumoniae [23]) was at most 8 ng/mL. The MBC (Streptococcus pneumoniae [24]) was 0.5 µg/mL (≈ 0.556 µM), the Selectivity ratio (Staphylococcus aureus [25]) was 8 and the MBC (Haemophilus influenzae [26]) was 32 µg/mL (≈ 35.6 µM). The Selectivity ratio (Streptococcus pyogenes [27]) was 4, the MIC (Staphylococcus aureus [28]) was 1 µg/mL and the Selectivity ratio (Moraxella catarrhalis [29]) was 8. For the same compound, the Cmax [30] was 43.5 ng/mL, the MIC (Haemophilus influenzae [31]) was 16 µg/mL and the MRT [32] was 8.53 h. The Selectivity ratio (Streptococcus pyogenes [33]) was over 8, the MBC (Streptococcus pneumoniae [34]) was over 1 µg/mL and the AUC(0-inf) [35] was 281 ng·h/mL. The MIC (Streptococcus pneumoniae [36]) was 0.25 µg/mL and the CL/F [37] was 1190 mL/min/kg.
`CC[C@H]1OC(=O)[C@H](C)C(=O)[C@H](C)[C@@H](O[C@@H]2O[C@H](C)C[C@H](N(C)C)[C@H]2O)[C@](C)(OCC=Cc2cnc3ccccc3c2)C[C@@H](C)C(=O)[C@H](C)[C@H]2NC(=O)O[C@@]21C` [CETHROMYCIN] showed an IC50 (Cytochrome P450 3A4 [38]) of 2700 nM.
